Reference: ChEMBL document CHEMBL5614453 (ACS Med Chem Lett, 2024)
Each block holds one molecule with its values, some of them ahead of it. The source made the active and inactive calls.

Experiments:
[1] = tested on: Mus musculus; assay: Antihyperalgesic activity in CFA induced CD-1 albino mouse assessed as increase in pain threshold by measuring licking latency at 405 mg/kg, po measured after 40 mins by hot plate test; format: functional, organism-based
Summary of the method: (§1)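 Mice received an intraplantar CFA injection, and vehicle-treated animals served as controls. Thermal hyperalgesia was measured by hot plate as time in s to the first hind-paw licking. Readings were taken before dosing and every 20 min afterwards. Values are the mean of 6 mice from 2 experimental sets.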

[2] = target: Carbonic anhydrase 2 (Homo sapiens, UniProt P00918); assay: Inhibition of human CA2 preincubated for 15 mins by phenol red dye based stopped flow CO2 hydration assay
[3] = tested on: Mus musculus; assay: Antihyperalgesic activity in CFA induced CD-1 albino mouse assessed as increase in pain threshold by measuring paw withdrawal latency at 270 mg/kg, po measured after 40 mins by von frey test; format: functional
Summary of the method: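 Intraplantar CFA was used to induce inflammatory pain in mice, with vehicle-treated controls. Mechanical allodynia was measured by Von Frey test as the weight (g) tolerated on the paw, before dosing and every 20 min after. Values are the mean of 6 mice from 2 experimental sets.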

[4] = target: Carbonic anhydrase 12 (Homo sapiens, UniProt O43570); assay: Inhibition of human CA12 preincubated for 15 mins by phenol red dye based stopped flow CO2 hydration assay
Carbonic anhydrase 12, sequence (O43570 whole entry): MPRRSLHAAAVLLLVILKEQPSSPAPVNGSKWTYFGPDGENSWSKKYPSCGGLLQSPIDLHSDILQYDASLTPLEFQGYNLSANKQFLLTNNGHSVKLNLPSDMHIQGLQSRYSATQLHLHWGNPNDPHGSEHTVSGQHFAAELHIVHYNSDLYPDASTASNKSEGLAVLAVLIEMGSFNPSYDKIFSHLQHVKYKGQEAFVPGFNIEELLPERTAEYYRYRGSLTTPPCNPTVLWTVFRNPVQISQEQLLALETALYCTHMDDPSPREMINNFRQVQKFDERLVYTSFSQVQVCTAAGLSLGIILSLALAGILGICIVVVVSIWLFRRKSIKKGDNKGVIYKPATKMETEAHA

[5] = tested on: Mus musculus; assay: Antihyperalgesic activity in CFA induced CD-1 albino mouse assessed as increase in pain threshold by measuring paw withdrawal latency at 405 mg/kg, po measured after 40 mins by paw pressure test; format: functional, organism-based
Summary of the method: (§2)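 Inflammatory pain was induced by intraplantar CFA, with vehicle-treated controls. Mechanical hyperalgesia was measured by paw pressure test as paw withdrawal latency (s), before dosing and every 20 min after. Values are the mean of 6 mice from 2 experimental sets.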

[6] = target: Carbonic anhydrase 1 (Homo sapiens, UniProt P00915); assay: Inhibition of human CA1 preincubated for 15 mins by phenol red dye based stopped flow CO2 hydration assay
Carbonic anhydrase 1, sequence (P00915 whole entry): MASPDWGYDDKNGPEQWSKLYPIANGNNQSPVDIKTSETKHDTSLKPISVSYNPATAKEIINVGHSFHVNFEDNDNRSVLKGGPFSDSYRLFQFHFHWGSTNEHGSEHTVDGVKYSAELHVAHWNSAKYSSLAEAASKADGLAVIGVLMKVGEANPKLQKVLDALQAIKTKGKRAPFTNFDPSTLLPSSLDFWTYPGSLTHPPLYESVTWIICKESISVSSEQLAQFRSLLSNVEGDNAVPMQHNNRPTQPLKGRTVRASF

[7] = tested on: Mus musculus; assay: Antihyperalgesic activity in CFA induced CD-1 albino mouse assessed as increase in pain threshold by measuring licking latency at 270 mg/kg, po measured after 40 mins by hot plate test; format: functional, organism-based; summary of the method: as §1
[8] = tested on: Mus musculus; assay: Antihyperalgesic activity in CFA induced CD-1 albino mouse assessed as inhibition of mechanical hyperalgesia by measuring paw withdrawal latency at 270 to 405 mg/kg, po measured every 20 mins by paw pressure test; format: functional, organism-based; details: dose 270-405 mg/kg; summary of the method: as §2
[9] = tested on: Mus musculus; assay: Antihyperalgesic activity in CFA induced CD-1 albino mouse assessed as increase in pain threshold by measuring paw withdrawal latency at 405 mg/kg, po measured after 40 mins by von frey test; format: functional, organism-based
[10] = target: Carbonic anhydrase 9 (Homo sapiens, UniProt Q16790); assay: Inhibition of human CA9 preincubated for 15 mins by phenol red dye based stopped flow CO2 hydration assay
[11] = target: Carbonic anhydrase 7 (Homo sapiens, UniProt P43166); assay: Inhibition of human CA7 preincubated for 15 mins by phenol red dye based stopped flow CO2 hydration assay
Carbonic anhydrase 7, sequence (P43166 whole entry): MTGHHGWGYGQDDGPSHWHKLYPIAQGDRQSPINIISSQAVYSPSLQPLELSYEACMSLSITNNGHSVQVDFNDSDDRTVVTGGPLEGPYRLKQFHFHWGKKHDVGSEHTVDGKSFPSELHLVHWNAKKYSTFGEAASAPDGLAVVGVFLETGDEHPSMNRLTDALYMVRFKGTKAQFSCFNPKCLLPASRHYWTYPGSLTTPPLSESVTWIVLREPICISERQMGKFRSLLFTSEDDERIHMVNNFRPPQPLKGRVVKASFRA

[12] = tested on: Mus musculus; assay: Antihyperalgesic activity in CFA induced CD-1 albino mouse assessed as increase in pain threshold by measuring paw withdrawal latency at 270 mg/kg, po measured after 40 mins by paw pressure test; format: functional; summary of the method: as §2
[13] = tested on: Mus musculus; assay: Antihyperalgesic activity in CFA induced CD-1 albino mouse assessed as inhibition of mechanical allodynia by measuring paw withdrawal threshold at 270 to 405 mg/kg, po measured every 20 mins by von frey test; format: functional, organism-based; details: dose 270-405 mg/kg
[14] = target: Carbonic anhydrase 4 (Homo sapiens, UniProt P22748); assay: Inhibition of human CA4 preincubated for 15 mins by phenol red dye based stopped flow CO2 hydration assay
Carbonic anhydrase 4, sequence (P22748 whole entry): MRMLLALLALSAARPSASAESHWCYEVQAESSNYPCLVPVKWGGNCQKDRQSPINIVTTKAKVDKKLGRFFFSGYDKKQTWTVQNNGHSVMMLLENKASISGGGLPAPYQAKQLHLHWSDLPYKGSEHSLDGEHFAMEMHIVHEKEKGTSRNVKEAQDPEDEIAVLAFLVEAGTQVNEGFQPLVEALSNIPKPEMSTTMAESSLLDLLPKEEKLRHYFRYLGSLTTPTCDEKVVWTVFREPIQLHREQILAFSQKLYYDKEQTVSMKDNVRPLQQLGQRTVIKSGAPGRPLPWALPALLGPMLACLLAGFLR

[15] = tested on: Mus musculus; assay: Antihyperalgesic activity in CFA induced CD-1 albino mouse assessed as inhibition of mechanical allodynia by measuring paw withdrawal threshold at 330 mg/kg, po measured after 20 to 100 mins by von frey test; format: functional, organism-based; details: time 20-100 min
Summary of the method: (§3)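 Von Frey testing before dosing and every 20 min afterward. Read-out is the weight (g) the animal tolerated on the paw. Mean of 6 mice from 2 experimental sets; compared with pretest (0 min) and with vehicle-treated controls.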

[16] = tested on: Mus musculus; assay: Antihyperalgesic activity in CFA induced CD-1 albino mouse assessed as inhibition of thermal hyperalgesia by measuring licking latency at 330 mg/kg, po measured after 20 to 100 mins by hot plate test; format: functional, organism-based; details: time 20-100 min
Summary of the method: (§4)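 Hot plate test before dosing and every 20 min after. Time (s) to first hind-paw licking recorded. Mean of 6 mice from 2 experimental sets; compared with pretest (0 min) and vehicle controls.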

[17] = tested on: Mus musculus; assay: Antihyperalgesic activity in CFA induced CD-1 albino mouse assessed as inhibition of mechanical allodynia by measuring paw withdrawal threshold at 220 mg/kg, po measured every 20 mins by von frey test; format: functional, organism-based; summary of the method: as §3
[18] = tested on: Mus musculus; assay: Antihyperalgesic activity in CFA induced CD-1 albino mouse assessed as inhibition of mechanical hyperalgesia by measuring paw withdrawal latency at 220 mg/kg, po measured every 20 mins by paw pressure test; format: functional, organism-based
Summary of the method: (§5)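 Mechanical hyperalgesia measured by Paw Pressure test before dosing and every 20 min afterward, as paw-withdrawal latency (s). Values are means of 6 mice over 2 experimental sets; statistics vs pretest (0 min) and vs vehicle-treated controls.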

[19] = tested on: Mus musculus; assay: Antihyperalgesic activity in CFA induced CD-1 albino mouse assessed as inhibition of thermal hyperalgesia by measuring licking latency at 220 mg/kg, po measured every 20 mins by hot plate test; format: functional, organism-based; summary of the method: as §4
[20] = tested on: Mus musculus; assay: Antihyperalgesic activity in CFA induced CD-1 albino mouse assessed as inhibition of mechanical hyperalgesia by measuring paw withdrawal latency at 330 mg/kg, po measured after 20 to 100 mins by paw pressure test; format: functional, organism-based; details: time 20-100 min; summary of the method: as §5
[21] = tested on: Mus musculus; assay: Antihyperalgesic activity in CFA induced CD-1 albino mouse assessed as inhibition of thermal hyperalgesia by measuring licking latency at 50 to 200 mg/kg, po measured after 40 mins by hot plate test; format: functional, organism-based; details: dose 50-200 mg/kg; summary of the method: as §4
[22] = tested on: Mus musculus; assay: Antihyperalgesic activity in po dosed CFA induced CD-1 albino mouse assessed as inhibition of thermal hyperalgesia by measuring licking latency measured every 20 mins by hot plate test; format: functional, organism-based; details: dose 50-200 mg/kg; summary of the method: as §4
[23] = tested on: Mus musculus; assay: Antihyperalgesic activity in CFA induced CD-1 albino mouse assessed as inhibition of mechanical allodynia by measuring paw withdrawal threshold at 50 to 200 mg/kg, po measured after 80 mins by von frey test; format: functional, organism-based; details: dose 50-200 mg/kg; summary of the method: as §3
[24] = tested on: Mus musculus; assay: Antihyperalgesic activity in po dosed CFA induced CD-1 albino mouse assessed as inhibition of mechanical hyperalgesia by measuring paw withdrawal latency measured every 20 mins by paw pressure test; format: functional, organism-based; details: dose 50-200 mg/kg; summary of the method: as §5
[25] = tested on: Mus musculus; assay: Antihyperalgesic activity in CFA induced CD-1 albino mouse assessed as inhibition of mechanical hyperalgesia by measuring paw withdrawal latency at 50 to 200 mg/kg, po measured after 40 mins by paw pressure test; format: functional, organism-based; details: dose 50-200 mg/kg; summary of the method: as §5
[26] = tested on: Mus musculus; assay: Antihyperalgesic activity in CFA induced CD-1 albino mouse assessed as inhibition of mechanical allodynia by measuring paw withdrawal threshold at 50 to 200 mg/kg, po measured after 40 mins by von frey test; format: functional, organism-based; details: dose 50-200 mg/kg; summary of the method: as §3
[27] = tested on: Mus musculus; assay: Antihyperalgesic activity in CFA induced CD-1 albino mouse assessed as inhibition of thermal hyperalgesia by measuring licking latency at 50 to 200 mg/kg, po measured after 80 mins by hot plate test; format: functional, organism-based; details: dose 50-200 mg/kg; summary of the method: as §4
[28] = tested on: Mus musculus; assay: Antihyperalgesic activity in CFA induced CD-1 albino mouse assessed as inhibition of mechanical hyperalgesia by measuring paw withdrawal latency at 50 to 200 mg/kg, po measured after 80 mins by paw pressure test; format: functional, organism-based; details: dose 50-200 mg/kg; summary of the method: as §5
[29] = tested on: Mus musculus; assay: Antihyperalgesic activity in po dosed CFA induced CD-1 albino mouse assessed as inhibition of mechanical allodynia by measuring paw withdrawal threshold measured every 20 mins by von frey test; format: functional, organism-based; details: dose 50-200 mg/kg; summary of the method: as §3

SMILES: CC(=O)[Se]c1ccccc1C(=O)O
- Activity [1]: inactive
- Ki [2]: 32 µM
- Activity [3]: >50%
- Ki [4]: 8.2 µM
- Activity [5]: inactive
- Ki [6]: 5.2 µM
- Activity [7]: Active
- Activity [8]: Active
- Activity [9]: inactive
- Ki [10]: 1.4 µM
- Ki [11]: 5.2 µM
- Activity [12]: >50%
- Activity [13]: Active
- Ki [14]: 48 µM

- Ki [2]: 64.3 µM
- Ki [4]: 14 µM
- Ki [6]: 72.5 µM
- Ki [10]: 10.9 µM
- Ki [11]: 18.5 µM
- Ki [14]: 77.3 µM
SMILES: CC(=O)Sc1ccccc1C(=O)O
- Activity [15]: Active
- Activity [16]: Active
- Activity [17]: Active
- Activity [18]: Active
- Activity [19]: Active
- Activity [20]: Active

- Ki [4]: > 100 µM
- Ki [6]: > 100 µM
- Ki [10]: > 100 µM
- Ki [11]: > 100 µM
- Ki [14]: > 100 µM
SMILES: CC(=O)Oc1ccccc1C(=O)O [ASPIRIN]
- Activity [21]: Active
- Activity [22]: Dose-Dependent Effect
- Activity [23]: inactive
- Activity [24]: Dose-Dependent Effect
- Activity [25]: Active
- Activity [26]: Active
- Activity [27]: inactive
- Activity [28]: inactive
- Activity [29]: Dose-Dependent Effect
